Screening data from PubChem BioAssay.
Apaf-1 inh – inhibitors of human Apaf-1 apoptosome. 330,000 compounds, 0.71% hits. inhibition, % at 20 µM. O14727. AID 489030. reconstituted apoptosome caspase-3 activity, DEVD-Rh110 fluorescence; active = inhibition of at least 40% at 20 µM;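 also: plate controls were DMSO wells for no effect and DEVD-CHO caspase inhibitor wells for full effect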
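Material: reconstituted apoptosome with Apaf-1, cytochrome c, caspase-9, procaspase-3, dATP. Technique: Rh110 fluorescence intensity. Buffer or medium: pH 7.5 Hepes buffer with CHAPS, BSA, DTT. Times: 30 min plus 50 min, RT.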
GSTO1 counter – counter-screen for RBBP9 inhibitors: inhibitors of human GSTO1. P78417. recombinant GSTO1, activity-based probe fluorescence polarization. inhibition, % at 5.96 µM. 300,000 compounds, 1.1% hits;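 active = inhibition above the campaign mean inhibition plus 3 SD, cut at about 35% in these data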;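 also: 0% = GSTO1-1 with DMSO and 100% = wells lacking GSTO1-1 enzyme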
TDP2 absorb – TDP2 (human) inhibition, absorbance primary screen; 370,000 compounds, 0.34% hits; recombinant TDP2, T5PNP hydrolysis, p-nitrophenol absorbance 415 nm; inhibition, % at 12.8 µM;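 active = inhibition above the mean of all tested compounds plus 3 SD, set per campaign, cut at about 25% in these data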;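 also: 0% = DMSO with enzyme and 100% = buffer with substrate but no TDP2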
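Evaluation: % inhibition relative to enzyme-containing and enzyme-free wells. Material: recombinant human TDP2. Benchmarks: enzyme-free and DMSO wells. Timing: enzyme reaction with compound for 2 h at 37 °C. Compound dosing: 12.8 µM only. Measured by: p-Nitrophenol epi absorbance. Reagent: T5PNP substrate at 5 mM, a TopII-DNA adduct mimic. Replication: single well per compound.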
PRMT1 FP inh – inhibitors of human PRMT1 | Q99873 | recombinant PRMT1, activity-based probe fluorescence polarization | inhibition, % at 2.79 µM | 370,000 compounds, 1.3% hits | AID 652257;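 active = inhibition above about 21% made by adding two undisclosed values, limit read from the data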
PAD4 inh – PAD4 (human) enzyme inhibition; Q9UM07; recombinant PAD4, RCA probe fluorescence polarization; inhibition, % at 6.36 µM; 330,000 compounds, 0.41% hits;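 active = percent inhibition above a cutoff equal to the mean of all tested compounds plus 3 SD, cut at about 15% in these data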;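 also: 0% = PAD4 with RCA probe and DMSO and 100% = probe without PAD4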
PRMT1 inh conf – confirmation of human PRMT1 inhibitors | 3,300 compounds, 42% hits | shares compounds with PRMT1 FP inh | inhibition, % at 2.79 µM | recombinant His-PRMT1, activity-based probe fluorescence polarization;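 active = mean inhibition across replicates above the hit cutoff derived for the earlier primary screen, cut at about 22% in these data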
An asterisk follows results filed as active. Only some compounds are listed: those with a hit (about 2.6% of all), similar ones and a draw of the others.

How did O=C(CSc1ccccc1Cl)c1ccco1 do in these assays?
Apaf-1 inh: 4; GSTO1 counter: 7; TDP2 absorb: -3; PRMT1 FP inh: 15; PAD4 inh: -6

How did O=C(NCCF)C1Nc2ccc(OC(F)(F)F)cc2C2C=CCC12 (centres undefined) do in these assays?
Apaf-1 inh: -12; GSTO1 counter: 9; TDP2 absorb: 9; PRMT1 FP inh: 29*; PAD4 inh: -5; PRMT1 inh conf: -1

Results for COC(=O)c1cnn(-c2ccc(Cl)cc2)c1/C=N/NC(=S)Nc1ccccc1 ?
TDP2 absorb: 1; PRMT1 FP inh: 0

Results for O=c1c2cc([N+](=O)[O-])ccc2sn1-c1ccccc1 ?
TDP2 absorb: 10; PRMT1 FP inh: 64*; PRMT1 inh conf: 81*

Results for COc1ccc(N2C(=O)CC(NCc3cccc(F)c3)C2=O)cc1 (centres undefined) ?
Apaf-1 inh: 5; GSTO1 counter: 11; TDP2 absorb: -7; PRMT1 FP inh: 55*; PAD4 inh: -4; PRMT1 inh conf: 5

How did Cc1c(C(=O)Nc2c3c(nn2C(C)(C)C)CS(=O)(=O)C3)cccc1[N+](=O)[O-] do in these assays?
Apaf-1 inh: -15; GSTO1 counter: 2; TDP2 absorb: 9; PRMT1 FP inh: 2; PAD4 inh: 1

How did CC1(C)Cc2c(C#N)c(N3CCOCC3)nc(-c3ccccc3)c2CO1 do in these assays?
Apaf-1 inh: -4; GSTO1 counter: 2; TDP2 absorb: -9; PRMT1 FP inh: 0; PAD4 inh: 0

What do the screens show for `Oc1ccc2oc3c(c2c1C=NCc1ccncc1)CCCC3`?
Apaf-1 inh: -3; GSTO1 counter: 20; TDP2 absorb: -5; PRMT1 FP inh: 3; PAD4 inh: -4

How did Cc1ccc(CNC(=O)C2CCN(S(=O)(=O)c3cccs3)CC2)o1 do in these assays?
Apaf-1 inh: -12; GSTO1 counter: 4; TDP2 absorb: 2; PRMT1 FP inh: 29*; PAD4 inh: 1; PRMT1 inh conf: 4

What do the screens show for `O=C(NCc1ccccc1)c1cccc(S(=O)(=O)N2CCCCC2)c1`?
Apaf-1 inh: 4; GSTO1 counter: 4; TDP2 absorb: -2; PRMT1 FP inh: 3; PAD4 inh: 7

Results for Cc1ccc(NC(=O)CC2SC(=O)NC2=O)cc1 (centres undefined) ?
Apaf-1 inh: 1; GSTO1 counter: 11; TDP2 absorb: -12; PRMT1 FP inh: 56*; PAD4 inh: -5; PRMT1 inh conf: 76*

How did COc1cccc(/C=C2/CCC(CN(C)C)C2=O)c1 (centres undefined) do in these assays?
TDP2 absorb: 0; PRMT1 FP inh: 41*; PRMT1 inh conf: 71*

Results for Cc1ccc2nc(C)cc(N/N=C/c3ccccc3O)c2c1 ?
Apaf-1 inh: 16; GSTO1 counter: 5; TDP2 absorb: -3; PRMT1 FP inh: -8; PAD4 inh: -3

How did Brc1ccc2nc(-c3ccco3)c(Cc3ccccc3)n2c1 do in these assays?
TDP2 absorb: -20; PRMT1 FP inh: 42*; PRMT1 inh conf: 15

Results for CCCOC(=O)c1ccc(NC(=O)CSC2=Nc3ccccc3C3CC=NN23)cc1 (centres undefined) ?
Apaf-1 inh: 6; GSTO1 counter: 1; TDP2 absorb: -10; PRMT1 FP inh: 35*; PAD4 inh: 7; PRMT1 inh conf: 14

How did CNc1ccc(C(=O)OCC(=O)NC(=O)NC2CCCC2)cc1[N+](=O)[O-] do in these assays?
Apaf-1 inh: 18; TDP2 absorb: -21; PRMT1 FP inh: -2; PAD4 inh: 0

Results for O=C(COc1ccccc1)NC(=S)Nc1ccc(Br)cn1 ?
Apaf-1 inh: -18; GSTO1 counter: 10; TDP2 absorb: 16; PRMT1 FP inh: 31*; PAD4 inh: 3; PRMT1 inh conf: 3

What do the screens show for `COc1nc(OC)nc(N2CCC(C(=O)N(C)Cc3ccccc3F)CC2)n1`?
TDP2 absorb: -6; PRMT1 FP inh: -1

How did CCCCNC(=O)C[C@H]1C[C@@]2(C(=O)OC)C(=C[C@H](C(C)C)O[C@@H]2C2CC2)N(CCC2=CCCCC2)C1=O do in these assays?
TDP2 absorb: -14; PRMT1 FP inh: -5
